From article PMC10173409 (Science translational medicine, 2023)
Where two headings read alike, the source gives them in different places.

Columns and labels:
mouse corneal epithelium [1] = assay: Corneal epithelial barrier function, fluorescein staining in vivo
[2] = system: TLR2, mouse peritoneal neutrophils; assay: TLR2 endocytosis in neutrophils, flow cytometry; type: cell-based; conditions: peptide alone 200 μg/ml (LTA 500 ng/ml), 1 h; Fig. 4C
Outline: (§1)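 Thioglycolate-elicited C57BL/6J peritoneal neutrophils (day 1) or adherent macrophages (day 3) incubated 1 h with test peptide alone. TLR2 localisation assessed by flow cytometry as cell-surface versus intracellular staining.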

[3] = system: TLR2, mouse peritoneal macrophages; assay: TLR2 endocytosis in macrophages, flow cytometry; type: cell-based; conditions: peptide alone 200 μg/ml (LTA 500 ng/ml), 1 h; Fig. 4D
Outline: as §1

[4] = system: thioglycolate-elicited mouse peritoneal neutrophils; assay: LPS/LTA-induced cytokine secretion from neutrophils, ELISA; type: cell-based; conditions: for dose dependence of cytokine inhibition, neutrophils: 50, 100 or 200 μg/ml, 8 h, Fig. S2; for cytokine suppression at 24 h, neutrophils: 24 h post-ligand stimulation, Fig. S3
Outline: (§2)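 C57BL/6J mice injected i.p. with 1 ml 3% thioglycolate. Peritoneal neutrophils collected day 1 (DMEM), macrophages day 3 (RPMI, 6 h adherence), both 2% FBS, 1x10⁵ cells/well after RBC lysis. Stimulated with P. aeruginosa LPS or S. aureus LTA (500 ng/ml); test peptide (50, 100 or 200 μg/ml) added 30 min before or after. Incubated 8 or 24 h, 37°C/5% CO₂. Supernatant IL-6, TNFα, G-CSF, CXCL1, CXCL2, CXCL10 measured by ELISA.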

red blood cells = assay: Hemolysis; type: cell-based; conditions: for toxic effect on blood cells: discussion summary; for hemolysis (amount of hemoglobin released): vs untreated samples, Fig. S1C
human MD2/TLR4 complex = assay: MD2 blocking assay; type: binding; conditions: for inhibition of LPS binding to MD2/TLR4 beads (in words): 30-min preincubation, peptide 60 μM, FITC-LPS 1 μg/ml, Fig. 3A; for inhibition of LPS binding to MD2/TLR4 beads with soluble MD2: soluble MD2 1 μg/ml present during preincubation with peptide 60 μM, Fig. 3B
Outline: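 Human MD2/TLR4-conjugated latex beads incubated with test peptide (60 μM), without or with soluble MD2 (1 μg/ml). Beads washed, then incubated with FITC-LPS (1 μg/ml). Percentage of LPS⁺ beads quantified by flow cytometry. Mean ± SEM, n = 3-5 independent experiments.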

Pseudomonas aeruginosa = conditions: ref [20]; cited from earlier work
[5] = system: thioglycolate-elicited mouse peritoneal macrophages; assay: LPS/LTA-induced cytokine secretion from macrophages, ELISA; type: cell-based; conditions: for dose dependence of cytokine inhibition, macrophages: 50, 100 or 200 μg/ml, 8 h, Fig. S2; for cytokine suppression at 24 h, macrophages: 24 h post-ligand stimulation, Fig. S3
Outline: as §2

immune cells [6] = assay: Toxic effect on immune cells; conditions: discussion summary
S. aureus, mouse corneas [7] = assay: Prophylaxis of S. aureus keratitis; type: in vivo; conditions: 0.1% (5 μg) topical once 30 min before 10^6 CFU, 24 h; for bacterial burden, S. aureus prophylaxis: Fig. 5H; for immune cell infiltration, S. aureus prophylaxis: Fig. 5I, J
Outline: (§3)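 C57BL/6J mice (both sexes, 10-12 wk), anesthetized with ketamine/dexmedetomidine i.p. One cornea per mouse, scarified with three 26g-needle abrasions. 5 μl test peptide (0.1% in saline, 5 μg) applied once, 30 min before amikacin-resistant P. aeruginosa 10⁵ CFU or S. aureus 10⁶ CFU. At 24 h: homogenate CFU on tryptic soy agar; collagenase-digested corneas analysed by flow cytometry for CD45⁺, Ly6B.2⁺F4/80⁻ and F4/80⁺ cells. n = 8-10, two experiments.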

hTCEpi cells = assay: TUNEL assay of DNA fragmentation; type: cell-based, human; conditions: 24-h incubation, Fig. S1B
[8] = system: amikacin-resistant P. aeruginosa, mouse corneas; assay: Treatment of established P. aeruginosa keratitis; type: in vivo; conditions: for total leukocytes, neutrophils and macrophages, P. aeruginosa treatment: 3 times daily, as early as one day post-treatment, Fig. 6C-F; for disease severity over the 3-day treatment course, P. aeruginosa: 5 μg in liposomes topical 3 times daily
Outline: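 Scarified C57BL/6J corneas (one per mouse) inoculated with amikacin-resistant P. aeruginosa (10⁵ CFU). From 24 h post-infection: test peptide in phosphatidylcholine/stearylamine/cholesterol liposomes (5 μg in 5 μl), or liposome vehicle, applied topically three times daily for 1 or 3 days. Blinded 0-16 clinical score from four opacity/epithelial features. Corneal CD45⁺ leukocytes, Ly6B.2⁺F4/80⁻ neutrophils and F4/80⁺ macrophages counted by flow cytometry.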

[9] = system: cell surface/endosomal TLR3; assay: media poly; type: cell-based, mouse; conditions: neutrophils, high-molecular-weight poly(I:C) 1 μg/ml added to media; Fig. 1D
Outline: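 Thioglycolate-elicited mouse peritoneal neutrophils (collected day 1, DMEM/2% FBS) were stimulated with high-molecular-weight poly(I:C) (1 μg/ml) added to medium, alone or with test peptide, at 37°C/5% CO₂. Phospho-NFκB p65⁺ and phospho-IRF3⁺ cells were quantified by intracellular flow cytometry. Mean ± SD, N = 3 replicates.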

[10] = system: amikacin-resistant P. aeruginosa keratitis isolate, mouse corneas; assay: Prophylaxis of P. aeruginosa keratitis; type: in vivo; conditions: 0.1% (5 μg) topical once 30 min before infection; 24 h; P < 0.01; Fig. 5D, E
Outline: as §3

[11] = ref [20]; cited from earlier work
mouse corneal epithelium [12] = assay: Corneal wound healing; type: in vivo; conditions: 0.1% topical, 2.5 μg peptide three times within 24 h, 6 h and 24 h after wounding, vs saline and SC10, Fig. S1E
Outline: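 C57BL/6J mice, both sexes, 10–12 wk, anesthetised i.p. with ketamine/dexmedetomidine, reversed with atipamezole. Central 2 mm corneal epithelium removed with blade. Wounds got topical saline or test peptide (2.5 μg) three times within 24 h. Defects stained with 0.38% fluorescein immediately, 6 h and 24 h post-injury; stained area measured. One cornea per mouse.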

S. aureus, mouse corneas [13] = assay: Treatment of established S. aureus keratitis; type: in vivo; conditions: for infectious load, S. aureus treatment: 5 μg in liposomes, 3 times daily, Fig. 7G
Outline: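 C57BL/6J mice, both sexes, 10–12 wk. Corneas scarified with three 26g needle abrasions, inoculated with S. aureus 10⁶ CFU. From 24 h post-infection, 5 μg test peptide in 5 μl liposome mix (phosphatidylcholine/stearylamine/cholesterol) or liposome vehicle given topically three times daily for 1 or 3 days. Blinded daily scoring of four features (0–4 each, total 0–16). Endpoint CFU from corneal homogenates plated on tryptic soy agar.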

[14] = system: human telomerase-immortalized corneal epithelial (hTCEpi) cells; assay: MTT cell viability; type: cell-based; conditions: discussion summary
Outline: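 hTCEpi (telomerase-immortalized human corneal epithelial) cells incubated 24 h with test peptide at 200 μg/ml (0.02% w/v), with a scrambled peptide as control. Viability was read by MTT assay.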

TLR2 = assay: LTA displacement assay; type: binding, human; conditions: 60 μM, 30 min; Fig. 3F
Outline: (§4)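 Beads conjugated with human MD2/TLR4 complex or TLR2 were preincubated with FITC-LPS or FITC-LTA (1 μg/ml) respectively, PBS-washed, then mixed with test peptide (60 μM). Percentage of ligand-positive beads was measured by flow cytometry. Mean ± SEM, n = 3-5 independent experiments.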

MD2/TLR4 complex = assay: LPS displacement assay; type: binding, human; conditions: 60 μM, 30 min; Fig. 3E
Outline: as §4

[15] = ref [49], [50]; cited from earlier work
bacteria = conditions: high-salt media; ref [49], [50]; cited from earlier work
Staphylococcus aureus = conditions: ref [20]; cited from earlier work
immune cells [16] = system: immune cells
[17] = ref [20]; cited from earlier work; remark: listed apart in the source

Row | Substance | TLR2 internalization, neutrophils [2] | TLR2 internalization, macrophages [3] | dose dependence of cytokine inhibition, neutrophils [4] | cytokine suppression at 24 h, neutrophils [4] | toxic effect on blood cells (red blood cells) | hemolysis (amount of hemoglobin released) (red blood cells) | inhibition of LPS binding to MD2/TLR4 beads (in words) (human MD2/TLR4 complex) | inhibition of LPS binding to MD2/TLR4 beads with soluble MD2 (human MD2/TLR4 complex) | dose dependence of cytokine inhibition, macrophages [5] | cytokine suppression at 24 h, macrophages [5] | bacterial burden, S. aureus prophylaxis (S. aureus, mouse corneas [7]) | immune cell infiltration, S. aureus prophylaxis (S. aureus, mouse corneas [7]) | apoptosis (hTCEpi cells) | total leukocytes, neutrophils and macrophages, P. aeruginosa treatment ([8]; 5 μg in liposomes) | infiltrated leukocytes, neutrophils and macrophages, P. aeruginosa prophylaxis [10] | barrier restoration after wounding (re-epithelialization) (mouse corneal epithelium [12]) | corneal barrier function, fluorescein staining (mouse corneal epithelium [1]; mouse, in vivo) | infectious load, S. aureus treatment (S. aureus, mouse corneas [13]) | toxic effect on corneal epithelial cells [14] | disease severity over the 3-day treatment course, P. aeruginosa ([8]; Fig. 6A, B) | also measured
1 | Benzalkonium chloride [BAK, reference compound] |  |  |  |  |  |  |  |  |  |  |  |  |  |  |  |  |  |  |  |  | corneal barrier function, fluorescein staining (mouse corneal epithelium [1]; mice, one topical application at 0.1% in saline, Fig. S1D): high degree of fluorescein penetration
2 | GGLSSVGGGS [KAMP10] | triggered internalization of TLR2 | triggered internalization of TLR2 | dose-dependent | effective suppression | no detectable toxic effect | no difference from the baseline of untreated samples | effectively inhibited subsequent LPS binding | inhibitory effect was abolished | dose-dependent | effective suppression | alleviated | alleviated | did not induce apoptosis | substantially reduced | significantly reduced | substantially accelerated | remained stain-free | substantially reducing the infectious load | no detectable toxic effect |  | bactericidal mechanism, P. aeruginosa (Pseudomonas aeruginosa): perforated Pseudomonas aeruginosa membrane; toxic effect on immune cells (immune cells [6]): no detectable toxic effect; relative effect on disease severity, P. aeruginosa treatment ([8]; KAMP10 vs KAMP18C, 5 μg in liposomes, 1 DAT, Fig. 6A, B): effect more prominent; p65 and IRF3 phosphorylation, media poly(I:C) [9]: inhibited p65 and IRF3 phosphorylation; binding affinity for LPS [11]: modest binding affinity
3 | GLSGVGSGSG [SC10, reference compound] |  |  |  |  |  |  | but not SC10, effectively inhibited |  |  |  |  |  |  |  |  | in contrast to saline and SC10 | stain-free similarly to the SC10- or saline-treated controls |  |  | severity progression or lack of improvement | displacement of LTA from TLR2 beads (in words) (TLR2): as opposed to SC10; displacement of LPS from MD2/TLR4 beads (in words) (MD2/TLR4 complex): as opposed to SC10
4 | LL-37 |  |  |  |  |  |  |  |  |  |  |  |  |  |  |  |  |  |  |  | severity progression or lack of improvement | LPS- and LTA-neutralizing activity [15]: known LPS- and LTA-neutralizing activities; bactericidal activity of LL-37 (bacteria): characterized bactericidal activities in high-salt media
5 | RAIGGGLSSVGGGSSTIK [KAMP18C] | triggered internalization of TLR2 | triggered internalization of TLR2 | dose-dependent | effective suppression | no detectable toxic effect | no difference from the baseline of untreated samples | effectively inhibited subsequent LPS binding | inhibitory effect was abolished | dose-dependent | effective suppression | alleviated | alleviated | did not induce apoptosis | substantially reduced | significantly reduced | substantially accelerated | remained stain-free | substantially reducing the infectious load | no detectable toxic effect |  | bactericidal mechanism, S. aureus (Staphylococcus aureus): caused major damage to the cell envelope of Staphylococcus aureus; toxic effect on immune cells (immune cells [16]): no detectable toxic effect; binding affinity for LTA [17]: modest binding affinity; relative effect on disease severity, S. aureus treatment (S. aureus, mouse corneas [13]; KAMP18C vs KAMP10, 5 μg in liposomes, Fig. 7A, B): more effective against S. aureus infection
